# Experimental data as given in ChEMBL document CHEMBL4689842, “EUbOPEN Chemogenomics Library wave 1” (2021).
# Tested on: Fibroblast
# Assay: Multiplex assay against human fibroblast
# Format: toxicity, cell-based
# How it was run: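 Values for tubulin, mitochondrial-mass and membrane-permeability phenotypes are per cents of cells with healthy nuclei. These cells were identified by CellPathfinder machine-learning gating of live cells that had been stained at seeding with Hoechst33342, BioTracker Green Microtubule Cytoskeleton Dye, MitoTracker Red and Annexin V Alexa Fluor 680 and imaged on a CQ1 microscope at 37°C and 5% CO2 after compound addition. The gating first set Hoechst high-intensity objects apart from normal cells, then split normal cells into healthy, pyknosed or fragmented nuclei, and pyknosed cells into mitotic or apoptotic.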
# [1] = 12 h, 1 µM, compound concentration 1 uM, replicate 1
# [2] = 12 h, 1 µM, compound concentration 1 uM, replicate 2
# [3] = 12 h, 10 µM, compound concentration 10 uM, replicate 1
# [4] = 12 h, 10 µM, compound concentration 10 uM, replicate 2
# [5] = 24 h, 1 µM, compound concentration 1 uM, replicate 1
# [6] = 24 h, 1 µM, compound concentration 1 uM, replicate 2
# [7] = 24 h, 10 µM, compound concentration 10 uM, replicate 1
# [8] = 24 h, 10 µM, compound concentration 10 uM, replicate 2
# [9] = 48 h, 1 µM, compound concentration 1 uM, replicate 1
# [10] = 48 h, 1 µM, compound concentration 1 uM, replicate 2
# [11] = 48 h, 10 µM, compound concentration 10 uM, replicate 1
# [12] = 48 h, 10 µM, compound concentration 10 uM, replicate 2
compound,measurement,setting,value
COc1cc(-n2cnc3cc(-c4ccc(Cl)cc4)sc3c2=O)ccc1OCCN1CCCC1,Population Apoptotic (%),[1],52%
same,Population Fragmented Nuclei (%),[1],32%
same,Population Healthy Nuclei (%),[1],49%
same,Population Hoechst High Intensity Objects (%),[1],13%
same,Population Membrane Permeable-Phenotype (%),[1],23%
same,Population Mitochondria Different-Phenotype (%),[1],13%
same,Population Mitotic Cells (%),[1],47%
same,Population Normal (%),[1],86%
same,Population Pyknosed Nuclei (%),[1],18%
same,Population Tubulin-Different-Phenotype (%),[1],38%
same,Total Cell Count,[1],121
same,Population Apoptotic (%),[2],71%
same,Population Fragmented Nuclei (%),[2],11%
same,Population Healthy Nuclei (%),[2],77%
same,Population Hoechst High Intensity Objects (%),[2],16%
same,Population Membrane Permeable-Phenotype (%),[2],10%
same,Population Mitochondria Different-Phenotype (%),[2],44%
same,Population Mitotic Cells (%),[2],28%
same,Population Normal (%),[2],84%
same,Population Pyknosed Nuclei (%),[2],11%
same,Population Tubulin-Different-Phenotype (%),[2],34%
same,Total Cell Count,[2],78
same,Population Apoptotic (%),[3],62%
same,Population Fragmented Nuclei (%),[3],33%
same,Population Healthy Nuclei (%),[3],26%
same,Population Hoechst High Intensity Objects (%),[3],14%
same,Population Membrane Permeable-Phenotype (%),[3],21%
same,Population Mitochondria Different-Phenotype (%),[3],53%
same,Population Mitotic Cells (%),[3],37%
same,Population Normal (%),[3],85%
same,Population Pyknosed Nuclei (%),[3],40%
same,Population Tubulin-Different-Phenotype (%),[3],87%
same,Total Cell Count,[3],141
same,Population Apoptotic (%),[4],26%
same,Population Fragmented Nuclei (%),[4],22%
same,Population Healthy Nuclei (%),[4],57%
same,Population Hoechst High Intensity Objects (%),[4],8%
same,Population Membrane Permeable-Phenotype (%),[4],34%
same,Population Mitochondria Different-Phenotype (%),[4],93%
same,Population Mitotic Cells (%),[4],73%
same,Population Normal (%),[4],91%
same,Population Pyknosed Nuclei (%),[4],19%
same,Population Tubulin-Different-Phenotype (%),[4],97%
same,Total Cell Count,[4],75
same,Population Apoptotic (%),[5],38%
same,Population Fragmented Nuclei (%),[5],36%
same,Population Healthy Nuclei (%),[5],47%
same,Population Hoechst High Intensity Objects (%),[5],17%
same,Population Membrane Permeable-Phenotype (%),[5],17%
same,Population Mitochondria Different-Phenotype (%),[5],5%
same,Population Mitotic Cells (%),[5],61%
same,Population Normal (%),[5],82%
same,Population Pyknosed Nuclei (%),[5],15%
same,Population Tubulin-Different-Phenotype (%),[5],32%
same,Total Cell Count,[5],142
same,Population Apoptotic (%),[6],62%
same,Population Fragmented Nuclei (%),[6],16%
same,Population Healthy Nuclei (%),[6],71%
same,Population Hoechst High Intensity Objects (%),[6],10%
same,Population Membrane Permeable-Phenotype (%),[6],6%
same,Population Mitochondria Different-Phenotype (%),[6],25%
same,Population Mitotic Cells (%),[6],37%
same,Population Normal (%),[6],89%
same,Population Pyknosed Nuclei (%),[6],12%
same,Population Tubulin-Different-Phenotype (%),[6],21%
same,Total Cell Count,[6],83
same,Population Apoptotic (%),[7],92%
same,Population Fragmented Nuclei (%),[7],32%
same,Population Healthy Nuclei (%),[7],15%
same,Population Hoechst High Intensity Objects (%),[7],16%
same,Population Membrane Permeable-Phenotype (%),[7],25%
same,Population Mitochondria Different-Phenotype (%),[7],43%
same,Population Mitotic Cells (%),[7],7%
same,Population Normal (%),[7],83%
same,Population Pyknosed Nuclei (%),[7],51%
same,Population Tubulin-Different-Phenotype (%),[7],93%
same,Total Cell Count,[7],125
same,Population Apoptotic (%),[8],47%
same,Population Fragmented Nuclei (%),[8],24%
same,Population Healthy Nuclei (%),[8],52%
same,Population Hoechst High Intensity Objects (%),[8],14%
same,Population Membrane Permeable-Phenotype (%),[8],42%
same,Population Mitochondria Different-Phenotype (%),[8],89%
same,Population Mitotic Cells (%),[8],52%
same,Population Normal (%),[8],85%
same,Population Pyknosed Nuclei (%),[8],23%
same,Population Tubulin-Different-Phenotype (%),[8],81%
same,Total Cell Count,[8],74
same,Population Apoptotic (%),[9],81%
same,Population Fragmented Nuclei (%),[9],39%
same,Population Healthy Nuclei (%),[9],48%
same,Population Hoechst High Intensity Objects (%),[9],18%
same,Population Membrane Permeable-Phenotype (%),[9],9%
same,Population Mitochondria Different-Phenotype (%),[9],4%
same,Population Mitotic Cells (%),[9],18%
same,Population Normal (%),[9],81%
same,Population Pyknosed Nuclei (%),[9],11%
same,Population Tubulin-Different-Phenotype (%),[9],22%
same,Total Cell Count,[9],166
same,Population Apoptotic (%),[10],33%
same,Population Fragmented Nuclei (%),[10],36%
same,Population Healthy Nuclei (%),[10],61%
same,Population Hoechst High Intensity Objects (%),[10],15%
same,Population Membrane Permeable-Phenotype (%),[10],16%
same,Population Mitochondria Different-Phenotype (%),[10],3%
same,Population Mitotic Cells (%),[10],66%
same,Population Normal (%),[10],84%
same,Population Pyknosed Nuclei (%),[10],2%
same,Population Tubulin-Different-Phenotype (%),[10],51%
same,Total Cell Count,[10],160
same,Population Apoptotic (%),[11],93%
same,Population Fragmented Nuclei (%),[11],52%
same,Population Healthy Nuclei (%),[11],26%
same,Population Hoechst High Intensity Objects (%),[11],37%
same,Population Membrane Permeable-Phenotype (%),[11],23%
same,Population Mitochondria Different-Phenotype (%),[11],47%
same,Population Mitotic Cells (%),[11],6%
same,Population Normal (%),[11],62%
same,Population Pyknosed Nuclei (%),[11],20%
same,Population Tubulin-Different-Phenotype (%),[11],85%
same,Total Cell Count,[11],124
same,Population Apoptotic (%),[12],63%
same,Population Fragmented Nuclei (%),[12],36%
same,Population Healthy Nuclei (%),[12],53%
same,Population Hoechst High Intensity Objects (%),[12],32%
same,Population Mitochondria Different-Phenotype (%),[12],30%
same,Population Mitotic Cells (%),[12],36%
same,Population Normal (%),[12],67%
same,Population Pyknosed Nuclei (%),[12],9%
same,Total Cell Count,[12],167
OC1(c2ccc(Cl)cc2)CCN(Cc2c[nH]c3ccccc23)CC1,Population Apoptotic (%),[1],58%
same,Population Fragmented Nuclei (%),[1],26%
same,Population Healthy Nuclei (%),[1],41%
same,Population Hoechst High Intensity Objects (%),[1],11%
same,Population Membrane Permeable-Phenotype (%),[1],22%
same,Population Mitochondria Different-Phenotype (%),[1],6%
same,Population Mitotic Cells (%),[1],41%
same,Population Normal (%),[1],88%
same,Population Pyknosed Nuclei (%),[1],32%
same,Population Tubulin-Different-Phenotype (%),[1],33%
same,Total Cell Count,[1],169
same,Population Apoptotic (%),[2],0%
same,Population Fragmented Nuclei (%),[2],13%
same,Population Healthy Nuclei (%),[2],77%
same,Population Hoechst High Intensity Objects (%),[2],10%
same,Population Membrane Permeable-Phenotype (%),[2],3%
same,Population Mitochondria Different-Phenotype (%),[2],13%
same,Population Mitotic Cells (%),[2],100%
same,Population Normal (%),[2],89%
same,Population Pyknosed Nuclei (%),[2],9%
same,Population Tubulin-Different-Phenotype (%),[2],9%
same,Total Cell Count,[2],78
same,Population Apoptotic (%),[3],63%
same,Population Fragmented Nuclei (%),[3],37%
same,Population Healthy Nuclei (%),[3],38%
same,Population Hoechst High Intensity Objects (%),[3],30%
same,Population Membrane Permeable-Phenotype (%),[3],13%
same,Population Mitochondria Different-Phenotype (%),[3],34%
same,Population Mitotic Cells (%),[3],36%
same,Population Normal (%),[3],69%
same,Population Pyknosed Nuclei (%),[3],23%
same,Population Tubulin-Different-Phenotype (%),[3],90%
same,Total Cell Count,[3],246
same,Population Apoptotic (%),[4],42%
same,Population Fragmented Nuclei (%),[4],13%
same,Population Hoechst High Intensity Objects (%),[4],3%
same,Population Membrane Permeable-Phenotype (%),[4],4%
same,Population Mitochondria Different-Phenotype (%),[4],95%
same,Population Mitotic Cells (%),[4],57%
same,Population Normal (%),[4],96%
same,Population Pyknosed Nuclei (%),[4],47%
same,Population Tubulin-Different-Phenotype (%),[4],60%
same,Total Cell Count,[4],74
same,Population Apoptotic (%),[5],52%
same,Population Fragmented Nuclei (%),[5],29%
same,Population Healthy Nuclei (%),[5],47%
same,Population Hoechst High Intensity Objects (%),[5],14%
same,Population Membrane Permeable-Phenotype (%),[5],25%
same,Population Mitochondria Different-Phenotype (%),[5],10%
same,Population Mitotic Cells (%),[5],47%
same,Population Normal (%),[5],85%
same,Population Pyknosed Nuclei (%),[5],22%
same,Population Tubulin-Different-Phenotype (%),[5],42%
same,Total Cell Count,[5],174
same,Population Apoptotic (%),[6],20%
same,Population Fragmented Nuclei (%),[6],5%
same,Population Healthy Nuclei (%),[6],88%
same,Population Hoechst High Intensity Objects (%),[6],8%
same,Population Membrane Permeable-Phenotype (%),[6],4%
same,Population Mitochondria Different-Phenotype (%),[6],13%
same,Population Mitotic Cells (%),[6],80%
same,Population Normal (%),[6],91%
same,Population Pyknosed Nuclei (%),[6],6%
same,Population Tubulin-Different-Phenotype (%),[6],8%
same,Total Cell Count,[6],77
same,Population Apoptotic (%),[7],64%
same,Population Fragmented Nuclei (%),[7],24%
same,Population Healthy Nuclei (%),[7],50%
same,Population Hoechst High Intensity Objects (%),[7],43%
same,Population Membrane Permeable-Phenotype (%),[7],20%
same,Population Mitochondria Different-Phenotype (%),[7],51%
same,Population Mitotic Cells (%),[7],35%
same,Population Normal (%),[7],56%
same,Population Pyknosed Nuclei (%),[7],24%
same,Population Tubulin-Different-Phenotype (%),[7],75%
same,Total Cell Count,[7],224
same,Population Apoptotic (%),[8],66%
same,Population Fragmented Nuclei (%),[8],21%
same,Population Healthy Nuclei (%),[8],27%
same,Population Hoechst High Intensity Objects (%),[8],5%
same,Population Membrane Permeable-Phenotype (%),[8],5%
same,Population Mitochondria Different-Phenotype (%),[8],94%
same,Population Mitotic Cells (%),[8],33%
same,Population Normal (%),[8],94%
same,Population Pyknosed Nuclei (%),[8],51%
same,Population Tubulin-Different-Phenotype (%),[8],52%
same,Total Cell Count,[8],85
same,Population Apoptotic (%),[9],82%
same,Population Fragmented Nuclei (%),[9],33%
same,Population Healthy Nuclei (%),[9],26%
same,Population Hoechst High Intensity Objects (%),[9],0%
same,Population Membrane Permeable-Phenotype (%),[9],54%
same,Population Mitochondria Different-Phenotype (%),[9],0%
same,Population Mitotic Cells (%),[9],17%
same,Population Normal (%),[9],100%
same,Population Pyknosed Nuclei (%),[9],40%
same,Population Tubulin-Different-Phenotype (%),[9],90%
same,Total Cell Count,[9],42
same,Population Apoptotic (%),[10],50%
same,Population Fragmented Nuclei (%),[10],43%
same,Population Healthy Nuclei (%),[10],54%
same,Population Hoechst High Intensity Objects (%),[10],14%
same,Population Membrane Permeable-Phenotype (%),[10],5%
same,Population Mitochondria Different-Phenotype (%),[10],1%
same,Population Mitotic Cells (%),[10],50%
same,Population Normal (%),[10],85%
same,Population Pyknosed Nuclei (%),[10],1%
same,Population Tubulin-Different-Phenotype (%),[10],46%
same,Total Cell Count,[10],119
same,Population Fragmented Nuclei (%),[11],36%
same,Population Healthy Nuclei (%),[11],26%
same,Population Hoechst High Intensity Objects (%),[11],40%
same,Population Membrane Permeable-Phenotype (%),[11],16%
same,Population Mitochondria Different-Phenotype (%),[11],56%
same,Population Normal (%),[11],59%
same,Population Pyknosed Nuclei (%),[11],37%
same,Population Tubulin-Different-Phenotype (%),[11],70%
same,Total Cell Count,[11],191
same,Population Apoptotic (%),[12],90%
same,Population Fragmented Nuclei (%),[12],39%
same,Population Healthy Nuclei (%),[12],24%
same,Population Hoechst High Intensity Objects (%),[12],30%
same,Population Membrane Permeable-Phenotype (%),[12],17%
same,Population Mitochondria Different-Phenotype (%),[12],47%
same,Population Mitotic Cells (%),[12],9%
same,Population Normal (%),[12],69%
same,Population Pyknosed Nuclei (%),[12],35%
same,Population Tubulin-Different-Phenotype (%),[12],52%
same,Total Cell Count,[12],133
